ROMK primary: modulators of human ROMK potassium channel; P48048; Tet-inducible ROMK, thallium flux fluorescence; actives lie on both sides; B-score at 10 µM; 2% of 130,000 active; AID 1918;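 active means signal ratio slope over the read window, or its plate-corrected B-score, at least 3 SD from the plate mean, either direction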;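 further: B-score of the F/F0 ratio slope over 7 to 12 s after thallium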
PMI activator: increases human mannose-6-phosphate isomerase activity. P34949. purified human PMI, coupled resazurin fluorescence, 20 min; active compounds read high; 1 = vehicle control, 0 substrate-free wells. activation factor at 20 µM. 0.005% of 190,000 active;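 active means activation factor of 2 or more at 20 µM, relative to plate controls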
Target sequence (P34949 whole entry, looked up): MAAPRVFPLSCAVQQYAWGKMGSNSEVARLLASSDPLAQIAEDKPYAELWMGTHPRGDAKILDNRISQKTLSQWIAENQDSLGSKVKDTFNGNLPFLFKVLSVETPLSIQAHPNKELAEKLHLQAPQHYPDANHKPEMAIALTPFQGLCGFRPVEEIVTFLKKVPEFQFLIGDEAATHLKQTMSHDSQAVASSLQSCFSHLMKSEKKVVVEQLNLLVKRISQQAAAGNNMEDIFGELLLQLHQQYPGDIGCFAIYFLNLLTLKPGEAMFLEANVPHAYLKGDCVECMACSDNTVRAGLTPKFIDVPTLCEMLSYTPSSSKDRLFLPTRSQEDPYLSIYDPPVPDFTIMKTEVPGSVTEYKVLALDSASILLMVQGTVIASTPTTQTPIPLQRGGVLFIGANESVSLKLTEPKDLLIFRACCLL
PMI act hi M6P: increases human PMI activity with near-saturating mannose 6-phosphate. activation factor at 20 µM. coupled PMI enzyme assay, resazurin fluorescence, 20 min; active compounds read high; 1 = untreated enzyme, 0 = substrate-free blank. AID 1216. P34949. 0.34% of 190,000 active;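 active means activation factor of 2 or more at 20 µM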
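Material: human phosphomannose isomerase with PGI, G6PDH, diaphorase coupling enzymes; amount: PMI at 15 ng/mL final; also added: Mannose-6-phosphate 1.0 mM (near-saturating) plus 0.22 mM NADP+; incubation: enzyme reaction with compound 20 min at room temperature; signal: resorufin fluorescence (Ex 544/Em 590 nm) from resazurin via diaphorase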
ABCG2 block: inhibitors of human ABCG2 transporter, ABCB1 counter-screen. IgMXP3 cells, JC-1 efflux, flow cytometry. 0.1% of 190,000 active. AID 1325. inhibition, % at 6.6 µM;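 active means inhibition above 80%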;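 further: 0% = DMSO and 100% = nicardipine control wells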
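Measure – % inhibition of efflux relative to nicardipine and DMSO · Test system – ABCG2 IgMXP3 and barcoded ABCB1 CCRF-Adr cell mix · Control set – nicardipine as high control, DMSO as low control · Compound – one concentration, 6.6 µM final · Signal – flow cytometry of retained JC-1 fluorescence · Timing – 10 min exposure at 25 °C with rotation, no wash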
ABCB1 inh: blocks JC-1 efflux by human ABCB1 transporter | P08183 | CCRF-Adr cells, flow cytometry | inhibition, % at 6.6 µM | 0.067% of 190,000 active | AID 1326; in the data active means inhibition above about 40%;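 further: 0% = vehicle and 100% = reference inhibitor; higher value means more JC-1 retained so stronger ABCB1 efflux block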
Cl transport mod: KCC2 (human) Cl- transport modulation | AID 1456 | 2.2% of 190,000 active | Q9H2X9 | KCC2 cells, thallium flux FluoZin-2 fluorescence | B-score of Tl+ flux slope (higher = more flux/activation; lower = inhibition) at 10 µM;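 active means thallium flux slope and its plate-corrected score both differing from the plate sample mean at a set confidence after two filtering rounds, in either direction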;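 further: slope of fluorescence scaled to starting intensity during 10 to 20 s after thallium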
KCC2 sec1: confirmation of human KCC2 transport modulators | shares compounds with Cl transport mod | HEK293-KCC2, thallium flux, FluoZin2 fluorescence; active compounds read high | normalised thallium flux (F/F0 slope) at 10 µM | 15% of 3,700 active;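 active means thallium flux slope above the same plate's solvent-only control mean plus 3 SD; inconclusive means the two replicate wells disagree; inactive means no significant difference from solvent-only control wells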
KCC2 bumet counter: thallium flux persisting under bumetanide in KCC2 cells, counter-screen secondary assay; shares compounds with Cl transport mod; HEK293-KCC2 + bumetanide/ouabain, thallium flux FluoZin2; active compounds read high; AID 1714; normalized thallium flux at 10 µM; 49% of 3,700 active;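 active means thallium entry rate above the same plate's blocked-transporter control wells by more than 3 SD; inconclusive means the two repeat wells disagree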;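 further: raw slope of fluorescence over initial fluorescence between 10 and 20 s after thallium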
KCC2 sec2: confirmation of human KCC2 transport modulators; shares compounds with Cl transport mod; HEK293-KCC2, thallium flux FluoZin2 fluorescence; actives lie on both sides; F/F0 rise rate, 10–20 s post-thallium; normalized thallium flux at 10 µM; 23% of 3,700 active;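 active means thallium flux slope more than 3 SD above or below the plate's solvent-only control mean, mostly below; inconclusive means the two repeat wells disagreed; inactive means no significant shift from solvent-only controls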;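 further: raw slope with 0.1% DMSO as baseline and bumetanide as block control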
HEK293 Tl flux: parental HEK flux effect, counter-screen; shares compounds with Cl transport mod; HEK293 parental cells, thallium flux FluoZin2, ouabain; baseline-ratio fluorescence slope, 10–20 s after thallium; thallium flux rate (normalised fluorescence) at 10 µM; 46% of 3,700 active; AID 1716;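 active means thallium flux rate significantly above the same plate's solvent-only control wells, beyond their mean plus 3 SD; inconclusive means the two replicate wells gave conflicting results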
KCC2 ouabain: KCC2 (human) modulation, ouabain retest | shares compounds with Cl transport mod | raw Tl+ flux slope (below DMSO = inhibition, above = activation) at 10 µM | 48% of 3,700 active | AID 1717 | HEK293-KCC2, thallium flux FluoZin2 fluorescence; bidirectional: low = inhibitor, high = activator;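 active means thallium flux slope beyond 3 SD from same-plate DMSO control mean in most replicates, usually higher, sometimes lower; inconclusive means repeat tests gave conflicting results; inactive means no significant difference from controls in most replicates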;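 further: slope of initial-normalized fluorescence between seconds 10 and 20 after thallium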
HEK counter2: counter-screen for KCC2 modulators: effect in parental HEK293 cells; AID 1718; thallium flux slope at 10 µM; shares compounds with Cl transport mod; 33% of 3,700 active; thallium flux FluoZin-2 fluorescence slope;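 active means thallium flux slope above the same plate's solvent-control mean plus 3 SD in both duplicate wells; inconclusive means duplicate wells that disagreed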;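 further: run without ouabain in cells lacking the KCC2 cotransporter; slope of fluorescence scaled to its starting value between 10 and 20 s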
An asterisk follows results filed as active; ? = inconclusive; . = not tested or not shown. In the library only some 3.3% were active in any assay of this set; here they are far more common.

SMILES	ROMK primary	PMI activator	PMI act hi M6P	ABCG2 block	ABCB1 inh	Cl transport mod	KCC2 sec1	KCC2 bumet counter	KCC2 sec2	HEK293 Tl flux	KCC2 ouabain	HEK counter2
OCC1CCCC(n2cnc3c(=S)nc[nH]c32)O1 (centres undefined)	.	.	.	.	.	0.36	.	.	.	.	.	.
CCOC(=O)Cc1csc(NC(=S)NC(=O)c2ccc([N+](=O)[O-])cc2)n1	-0.95	0.9	0.9	45	1	9.8*	0.016*	0.036*	0.033	0.025*	0.041*	0.012
Cc1cc(C)nc(SC2CCCCC2NS(=O)(=O)c2ccccc2)n1 (centres undefined)	0.095	1	1.1	2	1	0.002	.	.	.	.	.	.
CC1(C)NC(=O)N(CC(=O)Nc2nc(-c3ccc(F)cc3)cs2)C1=O	-1.6	0.9	1	1	0	-4.9*	0.0061	0.0069	0.024*	0.0074	0.013*	?
Cc1c(Cc2ccccc2)c(=O)n2c([nH]c3ccccc32)c1C#N	.	.	.	.	.	-1.2	.	.	.	.	.	.
N#C/C(=C\c1ccc(-c2cccc([N+](=O)[O-])c2)o1)C(=O)Nc1nc(-c2cccs2)cs1	.	.	.	.	.	4*	0.0096	0.0099*	0.033	0.018*	?	0.011
CN(C)S(=O)(=O)Oc1cccc(C(=O)Nc2ccc([N+](=O)[O-])cc2)c1	0.26	1	1	8	1	-0.084	.	.	.	.	.	.
O=C(NC(=S)Nc1ccccc1Cl)c1cncc(C#Cc2ccccc2)c1	.	.	.	.	.	12*	0.01	0.015*	0.036	0.011*	0.03	?
O=C(CSc1nc2cc(Cl)ccc2c(=O)n1Cc1ccco1)Nc1ccc(S(=O)(=O)N2CCOCC2)cc1	-0.33	1	0.9	-3	-1	4.4*	0.0073	0.014*	0.034	0.018*	?	0.015*
COc1cccc(/C=N/N2C(=O)CSC2=S)c1O	0.39	0.9	1.3	-3	-1	3.5*	0.013*	0.016*	0.033	0.01*	?	?
CC1=CCC[C@@H]2[C@@](C)(CC/C(C)=C/C(=O)O)[C@H](C)CC[C@@]12C	2.1	0.9	0.9	5	0	3.5*	0.0073	0.012*	0.027	0.015*	?	0.011
O=C(Nc1nnc(-c2cccs2)o1)c1cccc(Oc2ccccc2)c1	.	1.2	1.2	1	0	.	.	.	.	.	.	.
CCOC(=O)c1c(CN2CCN(C)CC2)n(-c2ccccc2)c2cc(Br)c(O)cc12	-2.6	.	.	.	.	-0.24	.	.	.	.	.	.
COC(=O)[C@@H]1CC[C@H](C)[C@@H](c2ccc(C)cc2)N1C(=O)c1ccc(/C=N/OC[C@@H](O)[C@H]2O[C@@H]3OC(C)(C)O[C@@H]3[C@H]2O)cc1	1.6	1.1	1.1	-4	2	0.34	.	.	.	.	.	.
Cn1c(=O)[nH]c(NC2CCCCC2)c(N=O)c1=O	.	1	1.1	-9	-1	0.29	.	.	.	.	.	.
O=c1c(C=NCCN2CCNCC2)c(-c2ccccc2)[nH]n1-c1ccc([N+](=O)[O-])cc1	-1.8	0.9	0.8	4	0	1.5	.	.	.	.	.	.
CCCCc1ccc(N2C(=O)[C@@H]3C(CC(N)=O)NC4(C(=O)Nc5ccc(F)cc54)[C@@H]3C2=O)cc1 (some centres undefined)	0.43	1	1.1	2	0	.	.	.	.	.	.	.
